In paper PMC11494403 (Nature plants, 2024):

Experiments:
[1] = MST, binding to Alexa Fluor 647-labelled oligogalacturonide OG7–13^647; conditions: relative to wild-type RALF22
Method in brief: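 Wild-type or mutant peptide, titrated from 200µM, against 40nM Alexa Fluor 647-labelled, fully demethylesterified 7-13mer oligogalacturonide. Incubated 10min at RT, then thermophoresis on a Monolith NT.115 at medium MST power and 80% LED excitation. Data kept only at S/N >5 with no aggregation or ligand-induced initial fluorescence change. Kd averaged over 3 independent experiments.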

[2] = test system: RHs; conditions: 2 day exposure to exogenous RALF1; cited from earlier work
[3] = test system: root; conditions: RALF1-induced; cited from earlier work

| fold reduction in affinity for OG7–13^647 [1] | Substance | root hair length [2] | root growth [3] |
| --- | --- | --- | --- |
| 5.2 fold | AQKKYISYGAMARNSVPCSARGASYYNCQAGAQANPYSRGCSTITRCRR [RALF22^R82A,R90A,R100A] |  |  |
|  | RALF1: exogenous RALF1 peptide of an earlier study (ATTKYISYQSLKRNSVPCSRRGASYYNCQNGAQANPYSRGCSKIARCRS; Protein RALF-like 1; UniProt Q9SRY3 72-120, looked up) | longer RHs | root growth inhibition |
